Experimental data collected from several papers.
Target: Mitogen-activated protein kinase 7 (MAPK7, Homo sapiens, UniProt Q13164)

`CC(C)(C)c1nc2c(s1)c1nc(N)ncc1c1ccc(NS(=O)(=O)c3c(F)cccc3F)c(F)c12` gave a remaining activity of 80% (enzyme activity, inhibitor, radiometric; 1 µM).
With `Cc1nc(N2CC[C@@H](O)C2)ncc1-c1cc(C(F)(F)F)cc2[nH]ncc12` the remaining binding was 83% (binding, competition with immobilised ligand; 1 µM).
For `FC(F)(F)Oc1cccc(-c2cnc3ccc(-c4ccncc4)nn23)c1`, the activity vs control was 51% (enzyme activity, inhibitor, radiometric; 1 µM).
With `O=C(Nc1cnn(-c2csc(C(=O)NC3COC3)c2)c1)Nc1c(F)cccc1Cl` the remaining activity was 75.9% (enzyme activity, inhibitor; 5 µM).
`CC/C(=N\NC(=O)NCc1cccc(O)c1)c1ccc(O)c(C)c1O` has an inhibition of -1.7% (enzyme activity, inhibitor; 0.1 µM).
The remaining signal of `Nc1ncnc2occ(-c3ccc(NC(=O)Nc4cc(C(F)(F)F)ccc4F)cc3)c12` is reported as 1.6% (cell-free assay, inhibitor; 20 µM).
The remaining binding of `CSc1cccnc1N1CCN(Cc2nc3ccccc3[nH]2)CC1` is reported as 100% (cell-free assay, competition with immobilised ligand; 1 µM).
`COc1cc(Nc2cnc(C#N)c(O[C@H](C)CN(C)C)n2)ncc1-c1cnn(C)c1` gave a remaining activity of 86% (enzyme activity, inhibitor, radiometric; 1 µM).
`Cc1nccc(COC(=O)N2C[C@@H]3[C@@H](CNC(=O)c4ccc5[nH]nnc5c4)[C@@H]3C2)n1` gave a remaining binding of 98% (cell-free assay, competition with immobilised ligand; 1 µM).
The activity vs control of `COc1cc(/C=C/C(=O)CC(=O)/C=C/c2ccc(O)c(OC)c2)ccc1O` is reported as 62% (enzyme activity, inhibitor; 1 µM).
`COc1ccc2c(c1)O[C@@H](c1ccc(OC)c(OC)c1)C[C@H]2NC(=O)C1(c2ccc3c(c2)OC(F)(F)O3)CC1` gave a remaining binding of 100% (cell-free assay, competition with immobilised ligand; 1 µM).
`CCCCNc1ncc2c(-c3ccc(F)cc3)nn(C[C@H]3CC[C@H](N)CC3)c2n1` has an inhibition of 11% (target engagement in cells, inhibitor, chemoproteomics; 20 mM).
